From paper PMC7101055 (ACS Chemical Neuroscience, 2020)
“Also recorded” adds a separate entry of the source. Where two headings read alike, the source gives them in different places.

What was measured:
[1] = pH 7.2; cited from earlier work
[2] = 1PE photolysis at 365 and 405 nm; assay type: physicochemical; settings: for Φu(365) quantum yield of photolysis / sensitivity (ε365Φu): 365 nm; for Φu(365) quantum yield of photolysis / Φu(405) quantum yield of photolysis: 0.1 mM in KMOPS buffer; for Φu(365) quantum yield of photolysis / sensitivity (ε365Φu) / Φu(405) quantum yield of photolysis / sensitivity (ε405Φu): pH 7.2; for sensitivity (ε365Φu) / sensitivity (ε405Φu): KMOPS buffer; for Φu(405) quantum yield of photolysis / sensitivity (ε405Φu): 405 nm; for yield of DA or sulpiride released (365 nm): photolysis at 365 nm; for yield of DA or sulpiride released (365 nm) / yield of DA or sulpiride released (405 nm): measured by HPLC, KMOPS pH 7.2; for yield of DA or sulpiride released (405 nm): photolysis at 405 nm
In short: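 Test compound at 0.1 mM in KMOPS buffer (100 mM KCl, 10 mM MOPS, adjusted to pH 7.2 with KOH), irradiated with one-photon light. Released dopamine quantified by HPLC to give chemical yield.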

[3] = Spontaneous hydrolysis in the dark, buffer, by HPLC; assay type: physicochemical; settings: 100-μM solution in KMOPS buffer pH 7.2, HPLC
[4] = 2-photon excitation; assay type: physicochemical; settings: excitation at 740 nm, KMOPS buffer pH 7.2
In short: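 Two-photon uncaging of test compound in KMOPS buffer (100 mM KCl and 10 mM MOPS, brought to pH 7.2 with KOH), with excitation at 740 nm.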

[5] = UV-vis spectra in KMOPS buffer pH 7.2; assay type: physicochemical; settings: for ε365 / ε405: 0.1 mM in KMOPS buffer; for ε365: 365 nm; for ε405: 405 nm; for λmax: 0.1 mM solution in KMOPS buffer
[6] = target: T1, D2 receptors on substantia nigra dopamine neurons (Mus musculus, UniProt P61168); assay type: cell-based
[7] = tested on: D2 receptor; settings: cited from earlier work
[8] = target: T1, D2 receptors on substantia nigra dopamine neurons; assay type: cell-based; settings: CyHQ-sulpiride 5 μM, 1 s flash; quinpirole 300 nM or dopamine 1 μM
[9] = target: human D2 receptors; settings: cited from earlier work
[10] = target: rat D2 receptors; settings: cited from earlier work

T1 sequence (P61168 whole entry): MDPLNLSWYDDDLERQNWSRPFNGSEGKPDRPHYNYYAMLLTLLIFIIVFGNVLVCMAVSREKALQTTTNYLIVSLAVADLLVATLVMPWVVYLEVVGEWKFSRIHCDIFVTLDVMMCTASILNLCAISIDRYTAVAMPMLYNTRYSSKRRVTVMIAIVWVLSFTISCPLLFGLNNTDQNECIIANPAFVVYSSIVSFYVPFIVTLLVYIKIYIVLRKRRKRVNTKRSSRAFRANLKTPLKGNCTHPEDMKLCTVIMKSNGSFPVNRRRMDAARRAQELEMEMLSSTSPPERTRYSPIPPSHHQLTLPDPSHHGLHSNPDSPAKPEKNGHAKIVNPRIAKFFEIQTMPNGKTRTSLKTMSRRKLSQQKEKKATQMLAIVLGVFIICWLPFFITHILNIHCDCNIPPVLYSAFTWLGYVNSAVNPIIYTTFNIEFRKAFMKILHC

Molecule	Φu(365) quantum yield of photolysis [2]	sensitivity (ε365Φu) [2]	Φu(405) quantum yield of photolysis [2]	sensitivity (ε405Φu) [2]	yield of DA or sulpiride released (365 nm) [2]	yield of DA or sulpiride released (405 nm) [2]	dark stability: no spontaneous hydrolysis in the dark observed within the time given [3]	δu 2-photon uncaging action cross-section [4]	ε365 [5]	ε405 [5]	λmax [5]	further results
COc1cc(C(Oc2ccc(CNC(=O)CCCC/C=C/C(C)C)cc2OC)C(=O)O)c([N+](=O)[O-])cc1OC (stereo not drawn)	–	–	–	–	–	–	–	–	–	–	–	decomposition in the dark in 24 h [1]: 1.7%
N#Cc1c(O)ccc2ccc(COc3ccc(CCN)cc3OCc3ccc4ccc(O)c(C#N)c4n3)nc12 [(CyHQ)2-O,O-DA, 2,2′-(((4-(2-Aminoethyl)-1,2-phenylene)bis(oxy))bis(methylene))bis(7-hydroxyquinoline-8-carbonitrile)]	0.19	1044	0.19	61	16%	15%	100 h	0.12 GM	5480 M^–1 cm^–1	324 M^–1 cm^–1	364 nm	chemical yield of dopamine ([2]; range over 365 and 405 nm photolysis): 15–16%; photochemical quantum yield ([2]; wavelength not stated in the sentence (1PE)): 0.19
NCCc1ccc(O)c(O)c1 [dopamine]	–	–	–	–	–	–	–	–	–	–	–	rise time of current from 10 to 90% of the peak ([6]; iontophoretically applied dopamine (1 M, 10 ms 100 nA pulse)): 270 ms; rise time of current from 10 to 90% of the peak ([6]; synaptically released dopamine (IPSC, single stimulation)): 141 ms; koff [7]: 1.69 min^–1; time constant of decay τ of D2 current after CyHQ-sulpiride photolysis [8]: 307 ms
CCN1CCCC1CNC(=O)c1cc(S(N)(=O)=O)ccc1OC (stereo not drawn) [sulpiride]	–	–	–	–	–	–	–	–	–	–	–	effect on CyHQ-O-DA flash response ([6]; sulpiride 500 nM, CyHQ-O-DA 150 μM): all response was blocked; reversal of the dark current produced by CyHQ-O-DA ([6]; sulpiride 1 μM, CyHQ-O-DA 1 mM in the dark): unable to fully reverse the effect; Ki [9]: 9.4 nM; Ki [10]: 6.9 nM
(8-Cyano-7-hydroxyquinolin-2-yl)methyl(3,4-dihydroxyphenethyl)carbamate [CyHQ-N-DA]	0.19	1283	0.20	50	60%	49%	24 h	did not photolyze through 2PE; also recorded: n.p. ^c	6700 M^–1 cm^–1	251 M^–1 cm^–1	364 nm	–
